# Experiments:
# Rattus norvegicus [1] = experiment: Biodistribution of [18F]AFE in rat frontal cortex at 10 min postinjection in vivo; type: ADME, organism-based
# Summary of the method: (§1)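 Male Sprague-Dawley rats, three per group, received ~20 µCi of the F-18 radioligand in saline by tail-vein injection. Rats were anesthetized with CO2 and decapitated at 10, 30, 60, 90 or 120 min. Blood and brain regions were weighed and gamma-counted. %ID/g was decay- and tail-residual-corrected against F-18 standards made from the injectate and reported as mean ± SD.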
# Rattus norvegicus [2] = experiment: Biodistribution of [18F]-AFE in rat frontal cortex at 30 min postinjection in vivo; type: ADME, organism-based; conditions: 0.5 h
# Summary of the method: (§2)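 Male Sprague-Dawley rats, three per time point, received the F-18 radioligand in saline (~20 µCi per rat at injection) by tail vein. Under CO2 anesthesia they were decapitated at 10, 30, 60, 90 or 120 min. Blood and dissected brain regions were weighed and gamma counted. Activity was decay-corrected, and injected dose was corrected for tail residual activity. Uptake was expressed as %ID/g versus injectate standards, mean ± SD.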
# Rattus norvegicus [3] = experiment: Biodistribution of [18F]AFE in rat frontal cortex at 60 min postinjection in vivo; type: ADME, organism-based; conditions: 1 h; summary of the method: as §1
# Rattus norvegicus [4] = experiment: Biodistribution of [18F]AFE in rat frontal cortex at 90 min postinjection in vivo; type: ADME, organism-based; conditions: 1.5 h; summary of the method: as §1
# Rattus norvegicus [5] = experiment: Biodistribution of [18F]AFE in rat frontal cortex at 120 min postinjection in vivo; type: ADME, organism-based; conditions: 2 h; summary of the method: as §1
# Rattus norvegicus [6] = experiment: Biodistribution of [18F]AFE in rat blood at 120 min postinjection in vivo; type: ADME, organism-based; conditions: 2 h; summary of the method: as §1
# Rattus norvegicus [7] = experiment: Biodistribution of [18F]-AFE in rat striatum at 10 min postinjection in vivo; type: ADME, organism-based; summary of the method: as §2
# Rattus norvegicus [8] = experiment: Biodistribution of [18F]AFE in rat striatum at 30 min postinjection in vivo; type: ADME, organism-based; conditions: 0.5 h; summary of the method: as §1
# Rattus norvegicus [9] = experiment: Biodistribution of [18F]-AFE in rat striatum at 90 min postinjection in vivo; type: ADME, organism-based; conditions: 1.5 h; summary of the method: as §2
# Rattus norvegicus [10] = experiment: Biodistribution of [18F]AFE in rat thalamus at 10 min postinjection in vivo; type: ADME, organism-based; summary of the method: as §1
# Rattus norvegicus [11] = experiment: Biodistribution of [18F]AFE in rat thalamus at 30 min postinjection in vivo; type: ADME, organism-based; conditions: 0.5 h; summary of the method: as §1
# Rattus norvegicus [12] = experiment: Biodistribution of [18F]AFE in rat thalamus at 60 min postinjection in vivo; type: ADME, organism-based; conditions: 1 h; summary of the method: as §1
# Rattus norvegicus [13] = species on record: Rattus norvegicus; experiment: Specific binding of [18F]AFA in striatum of rat pretreated with compound 7e; n=3; type: functional
# Rattus norvegicus [14] = species on record: Rattus norvegicus; experiment: Specific binding of [18F]-AFA in thalamus of rat pretreated with compound 7e; n=3; type: functional
# Rattus norvegicus [15] = species on record: Rattus norvegicus; experiment: Specific binding of [18F]AFA in hippocampus of rat pretreated with compound 7e; n=3; type: functional
# Rattus norvegicus [16] = species on record: Rattus norvegicus; experiment: Specific binding of [18F]AFA in hypothalamus of rat pretreated with compound 7e; n=3; type: functional
# Rattus norvegicus [17] = species on record: Rattus norvegicus; experiment: Specific binding of [18F]AFA in frontal cortex of rat pretreated with compound 7e; n=3; type: functional
# Rattus norvegicus [18] = experiment: Biodistribution of [18F]AFE in rat hypothalamus at 120 min postinjection in vivo; type: ADME, organism-based; conditions: 2 h; summary of the method: as §1
# Rattus norvegicus [19] = experiment: Biodistribution of [18F]AFE in rat blood at 10 min postinjection in vivo; type: ADME, organism-based; summary of the method: as §1
# Rattus norvegicus [20] = experiment: Biodistribution of [18F]-AFE in rat blood at 30 min postinjection in vivo; type: ADME, organism-based; conditions: 0.5 h; summary of the method: as §2
# Rattus norvegicus [21] = experiment: Biodistribution of [18F]AFE in rat blood at 60 min postinjection in vivo; type: ADME, organism-based; conditions: 1 h; summary of the method: as §1
# Rattus norvegicus [22] = experiment: Biodistribution of [18F]AFE in rat blood at 90 min postinjection in vivo; type: ADME, organism-based; conditions: 1.5 h; summary of the method: as §1
# Rattus norvegicus [23] = experiment: Biodistribution of [18F]-AFE in rat striatum 60 min postinjection in vivo; type: ADME, organism-based; conditions: 1 h; summary of the method: as §2
# Rattus norvegicus [24] = experiment: Biodistribution of [18F]-AFE in rat cerebellum at 120 min postinjection in vivo; type: ADME, organism-based; conditions: 2 h; summary of the method: as §2
# Rattus norvegicus [25] = experiment: Biodistribution of [18F]AFE in rat hippocampus at 10 min postinjection in vivo; type: ADME, organism-based; summary of the method: as §1
# Rattus norvegicus [26] = experiment: Biodistribution of [18F]AFE in rat hippocampus at 30 min postinjection in vivo; type: ADME, organism-based; conditions: 0.5 h; summary of the method: as §1
# Rattus norvegicus [27] = experiment: Biodistribution of [18F]AFE in rat hippocampus at 60 min postinjection in vivo; type: ADME, organism-based; conditions: 1 h; summary of the method: as §1
# Rattus norvegicus [28] = experiment: Biodistribution of [18F]AFE in rat hippocampus at 90 min postinjection in vivo; type: ADME, organism-based; conditions: 1.5 h; summary of the method: as §1
# Rattus norvegicus [29] = experiment: Biodistribution of [18F]AFE in rat hippocampus at 120 min postinjection in vivo; type: ADME, organism-based; conditions: 2 h; summary of the method: as §1
# Rattus norvegicus [30] = experiment: Biodistribution of [18F]AFE in rat hypothalamus at 10 min postinjection in vivo; type: ADME, organism-based; summary of the method: as §1
# Rattus norvegicus [31] = experiment: Biodistribution of [18F]AFE in rat hypothalamus at 30 min postinjection in vivo; type: ADME, organism-based; conditions: 0.5 h; summary of the method: as §1
# Rattus norvegicus [32] = experiment: Biodistribution of [18F]AFE in rat hypothalamus at 90 min postinjection in vivo; type: ADME, organism-based; conditions: 1.5 h; summary of the method: as §1
# Rattus norvegicus [33] = experiment: Biodistribution of [18F]AFE in rat striatum at 120 min postinjection in vivo; type: ADME, organism-based; conditions: 2 h; summary of the method: as §1
# Rattus norvegicus [34] = experiment: Biodistribution of [18F]AFE in rat thalamus at 120 min postinjection in vivo; type: ADME, organism-based; conditions: 2 h; summary of the method: as §1
# Rattus norvegicus [35] = experiment: Biodistribution of [18F]AFE in rat cerebellum at 10 min postinjection in vivo; type: ADME, organism-based; summary of the method: as §1
# Rattus norvegicus [36] = experiment: Biodistribution of [18F]-AFE in rat cerebellum at 30 min postinjection in vivo; type: ADME, organism-based; conditions: 0.5 h; summary of the method: as §2
# Rattus norvegicus [37] = experiment: Biodistribution of [18F]AFE in rat cerebellum at 60 min postinjection in vivo; type: ADME, organism-based; conditions: 1 h; summary of the method: as §1
# Rattus norvegicus [38] = experiment: Biodistribution of [18F]AFE in rat cerebellum at 90 min postinjection in vivo; type: ADME, organism-based; conditions: 1.5 h; summary of the method: as §1
# Rattus norvegicus [39] = experiment: Biodistribution of [18F]AFE in rat thalamus at 90 min postinjection in vivo; type: ADME, organism-based; conditions: 1.5 h; summary of the method: as §1
# Rattus norvegicus [40] = experiment: Biodistribution of [18F]AFE in rat hypothalamus at 60 min postinjection in vivo; type: ADME, organism-based; conditions: 1 h; summary of the method: as §1
structure (smiles),measurement,setting,value
CN(C)Cc1ccccc1Sc1ccc(CC[18F])cc1N,Biodistribution,Rattus norvegicus [1],0.62 %ID/g
same,Biodistribution,Rattus norvegicus [2],0.32 %ID/g
same,Biodistribution,Rattus norvegicus [3],0.19 %ID/g
same,Biodistribution,Rattus norvegicus [4],0.08 %ID/g
same,Biodistribution,Rattus norvegicus [5],0.06 %ID/g
same,Biodistribution,Rattus norvegicus [6],0.02 %ID/g
same,Biodistribution,Rattus norvegicus [7],0.51 %ID/g
same,Biodistribution,Rattus norvegicus [8],0.33 %ID/g
same,Biodistribution,Rattus norvegicus [9],0.1 %ID/g
same,Biodistribution,Rattus norvegicus [10],0.58 %ID/g
same,Biodistribution,Rattus norvegicus [11],0.39 %ID/g
same,Biodistribution,Rattus norvegicus [12],0.27 %ID/g
same,Specific binding,Rattus norvegicus [13],0.61 %ID/g
same,Specific binding,Rattus norvegicus [14],1.06 %ID/g
same,Specific binding,Rattus norvegicus [15],0.65 %ID/g
same,Specific binding,Rattus norvegicus [16],1.21 %ID/g
same,Specific binding,Rattus norvegicus [17],0.48 %ID/g
same,Biodistribution,Rattus norvegicus [18],0.1 %ID/g
same,Biodistribution,Rattus norvegicus [19],0.25 %ID/g
same,Biodistribution,Rattus norvegicus [20],0.13 %ID/g
same,Biodistribution,Rattus norvegicus [21],0.07 %ID/g
same,Biodistribution,Rattus norvegicus [22],0.04 %ID/g
same,Biodistribution,Rattus norvegicus [23],0.21 %ID/g
same,Biodistribution,Rattus norvegicus [24],0.02 %ID/g
same,Biodistribution,Rattus norvegicus [25],0.38 %ID/g
same,Biodistribution,Rattus norvegicus [26],0.27 %ID/g
same,Biodistribution,Rattus norvegicus [27],0.17 %ID/g
same,Biodistribution,Rattus norvegicus [28],0.09 %ID/g
same,Biodistribution,Rattus norvegicus [29],0.07 %ID/g
same,Biodistribution,Rattus norvegicus [30],0.51 %ID/g
same,Biodistribution,Rattus norvegicus [31],0.41 %ID/g
same,Biodistribution,Rattus norvegicus [32],0.14 %ID/g
same,Biodistribution,Rattus norvegicus [33],0.08 %ID/g
same,Biodistribution,Rattus norvegicus [34],0.13 %ID/g
same,Biodistribution,Rattus norvegicus [35],0.28 %ID/g
same,Biodistribution,Rattus norvegicus [36],0.13 %ID/g
same,Biodistribution,Rattus norvegicus [37],0.06 %ID/g
same,Biodistribution,Rattus norvegicus [38],0.03 %ID/g
same,Biodistribution,Rattus norvegicus [39],0.17 %ID/g
same,Biodistribution,Rattus norvegicus [40],0.24 %ID/g
